Measured values from ChEMBL document CHEMBL3120049, “Conformational restriction of aryl thiosemicarbazones produces potent and selective anti-Trypanosoma cruzi compounds which induce apoptotic parasite death” (Eur J Med Chem, 2014).
The source made the active and inactive calls. No cut-off for these calls is given here.

How the values were obtained:
[1] = Cytotoxicity against BALB/c mouse splenocytes assessed as cell viability after 24 hrs by [3H]thymidine incorporation assay; type: cell-based, Splenocyte; conditions: for MNTC at 24 h: read-out: MNCC
How it was run: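 Splenocytes from BALB/c mice seeded at 5 × 10⁶ cells/well. DMSO stocks serially diluted in RPMI-1640 (final DMSO 1%), triplicate wells. 24 h at 37 °C, 5% CO₂ with […] ³H-thymidine; cells harvested, % ³H-thymidine incorporation by scintillation counting. CC50 from five concentrations; highest non-cytotoxic concentration also noted.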

Trypanosoma cruzi [2] = experiment: Antitrypanosomal activity against Trypanosoma cruzi Y […] trypomastigotes isolated from infected LLC-MK2 cells assessed as parasite viability after 24 hrs by neubauer chamber analysis; type: functional; conditions: LLC-MK2, 24 h
How it was run: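 Y strain (TcII) […] trypomastigotes taken from supernatant of infected LLC-MK2 cells, seeded at 4 × 10⁵ cells/well in RPMI-1640. DMSO stocks serially diluted in RPMI. 24 h at 37 °C, 5% CO₂; viable parasites counted in a Neubauer chamber, % inhibition versus untreated cultures; CC50 by nonlinear regression, triplicates, experiment repeated, SD <10% of mean required.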

Trypanosoma cruzi [3] = experiment: Antitrypanosomal activity against Trypanosoma cruzi Dm28c epimastigotes assessed as inhibition of parasite proliferation after 5 days by hemocytometer analysis; type: functional, organism-based; conditions: 120 h
How it was run: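 Dm28c epimastigotes kept in LIT medium with 10% FBS at 26 °C, seeded at 10⁶ cells/well. DMSO stocks serially diluted in LIT (1.23–100 […] as printed; final DMSO 1%), triplicate wells. 5 days at 26 °C, then viable parasites counted in a Neubauer chamber against untreated culture; IC50 from concentrations in triplicate, experiment repeated, only values with SD <10% of mean kept.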

Trypanosoma cruzi [4] = experiment: Antitrypanosomal activity against Trypanosoma cruzi trypomastigotes assessed as induction of apoptotic parasitic death at CC25 to CC100 after 24 hrs by Annexin V-FITC/propidium iodide staining based flow cytometry; type: functional, organism-based
[5] = target: Cruzipain (Trypanosoma cruzi) (UniProt P25779); experiment: Inhibition of Trypanosomal cruzi recombinant cruzain assessed as substrate cleavage using Z-Phe-Arg-AMC as substrate at 50 uM preincubated for 10 mins measured for 5 mins by flow cytometry; conditions: in the assay text read “by fluorescence assay” for “by flow cytometry”
How it was run: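 Recombinant cruzain, final concentration 0.5 nM, in 0.1 M sodium acetate pH 5.5 with 1 mM β-mercaptoethanol and 0.01% Triton X-100. Substrate Z-FR-AMC at 2.5 (Km 1.0). Screened with no pre-incubation and after 10-min enzyme pre-incubation. Fluorescence read at ex 340/em 440 nm for 5 min, activity relative to DMSO control. Two independent experiments in triplicate.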

[6] = Selectivity index, ratio of CC50 for BALB/c mouse splenocytes to CC50 for Trypanosoma cruzi Y trypomastigotes
How it was run: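 Ratio of CC50 in BALB/c splenocytes (24 h ³H-thymidine incorporation) to CC50 in Y strain trypomastigotes (24 h Neubauer count of viable parasites).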

Trypanosoma cruzi [7] = experiment: Antitrypanosomal activity against Trypanosoma cruzi trypomastigotes assessed as necrotic cells at 1.1 uM after 24 hrs by Annexin V-FITC/propidium iodide staining based flow cytometry (reference value: 0.37%); type: functional
Trypanosoma cruzi [8] = experiment: Antitrypanosomal activity against Trypanosoma cruzi trypomastigotes assessed as necrotic cells at 0.25 uM after 24 hrs by Annexin V-FITC/propidium iodide staining based flow cytometry (reference value: 0.37%); type: functional
Trypanosoma cruzi [9] = experiment: Antitrypanosomal activity against Trypanosoma cruzi trypomastigotes assessed as induction of apoptotic parasitic death after 24 hrs by Annexin V-FITC/propidium iodide staining based flow cytometry; type: functional, organism-based
Trypanosoma cruzi [10] = experiment: Antitrypanosomal activity against Trypanosoma cruzi trypomastigotes assessed as early apoptotic cells at 1.1 uM after 24 hrs by Annexin V-FITC/propidium iodide staining based flow cytometry (reference value: 1.71%); type: functional
Trypanosoma cruzi [11] = experiment: Antitrypanosomal activity against Trypanosoma cruzi trypomastigotes assessed as late apoptotic cells at 0.25 uM after 24 hrs by Annexin V-FITC/propidium iodide staining based flow cytometry (reference value: 0.8%); type: functional
Trypanosoma cruzi [12] = experiment: Antitrypanosomal activity against Trypanosoma cruzi trypomastigotes assessed as late apoptotic cells at 1.1 uM after 24 hrs by Annexin V-FITC/propidium iodide staining based flow cytometry (reference value: 0.8%); type: functional
Trypanosoma cruzi [13] = experiment: Antitrypanosomal activity against Trypanosoma cruzi trypomastigotes assessed as early apoptotic cells at 0.25 uM after 24 hrs by Annexin V-FITC/propidium iodide staining based flow cytometry (reference value: 1.71%); type: functional

Cruzipain (Trypanosoma cruzi), sequence (P25779 123-467 limits assumed): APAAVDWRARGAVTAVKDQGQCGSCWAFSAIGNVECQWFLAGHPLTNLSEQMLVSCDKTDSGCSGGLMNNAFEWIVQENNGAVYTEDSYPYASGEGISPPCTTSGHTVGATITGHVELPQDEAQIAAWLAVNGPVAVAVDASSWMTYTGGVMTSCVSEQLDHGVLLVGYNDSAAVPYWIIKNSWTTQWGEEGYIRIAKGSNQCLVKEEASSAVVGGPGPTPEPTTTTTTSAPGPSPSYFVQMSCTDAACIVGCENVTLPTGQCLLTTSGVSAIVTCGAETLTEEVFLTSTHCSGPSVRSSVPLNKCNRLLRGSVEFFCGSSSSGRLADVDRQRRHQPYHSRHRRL

Row | IC50 (Trypanosoma cruzi [3]) | SMILES | MNTC at 24 h [1] | CC50 (Trypanosoma cruzi [2]) | other results
1 | 86.4 µM | C/C(=N\NC(N)=S)C(C)Oc1ccc(F)cc1 (stereo not given) | > 392 µM | 23.2 µM | 
2 | 5.7 µM | CC1CS(=O)(=O)CCN1/N=C/c1ccc([N+](=O)[O-])o1 (stereo not given) [NIFURTIMOX] |  | 2.7 µM | 
3 | 45.8 µM | C/C(=N\NC(N)=S)C(C)Oc1cccc(Cl)c1 (stereo not given) | 36.8 µM | 5.5 µM | Activity (Trypanosoma cruzi [4]): Active
4 | 4.5 µM | C/C(=N\NC(N)=S)C(C)Oc1ccc(-c2ccccc2)cc1 (stereo not given) | 15.9 µM | 1.3 µM | inhibition [5]: inactive
5 |  | C/C(=N\NC(N)=S)C(C)Oc1ccc(F)c(Cl)c1 (stereo not given) | 34.5 µM | 3.5 µM | 
6 | 2.2 µM | C/C(=N\NC(N)=S)C(C)Oc1cccc(-c2ccccc2)c1 (stereo not given) | 31.9 µM | 1.3 µM | 
7 | 48.8 µM | O=C(Cn1ccnc1[N+](=O)[O-])NCc1ccccc1 [BENZNIDAZOLE] |  | 6.2 µM | 
8 | 5.9 µM | C/C(=N\NC(N)=S)C(C)Oc1ccc(C(C)C)cc1 (stereo not given) | 17.9 µM | 1.5 µM | 
9 | 20.1 µM | C/C(=N\NC(N)=S)C(C)Oc1ccc(Br)cc1 (stereo not given) | 31.6 µM | 3.9 µM | 
10 | 10.3 µM | C/C(=N\NC(N)=S)C(C)Oc1ccccc1Cl (stereo not given) | 36.8 µM | 1.5 µM | 
11 | 17.9 µM | C/C(=N\NC(N)=S)C(C)Oc1ccc2ccccc2c1 (stereo not given) | 34.8 µM | 5.6 µM | 
12 | 71.5 µM | CC(=O)Nc1ccc(OC(C)/C(C)=N/NC(N)=S)cc1 (stereo not given) | > 340 µM | 1.4 µM | CC50 at 24 h [1]: 350 µM; Selectivity Index [6]: 250; Activity (Trypanosoma cruzi [4]): Active
13 | 27.6 µM | COc1ccc(OC(C)/C(C)=N/NC(N)=S)cc1 (stereo not given) | 93.5 µM | 26.8 µM | 
14 | 4.4 µM | C/C(=N\NC(N)=S)C(C)Oc1ccc(Cl)c(Cl)c1 (stereo not given) | 16.3 µM | 4.4 µM | 
15 | 6.8 µM | COc1cccc(OC(C)/C(C)=N/NC(N)=S)c1 (stereo not given) | 37.4 µM | 6.2 µM | 
16 | 5.8 µM | C/C(=N\NC(N)=S)C(C)Oc1cccc(Br)c1 (stereo not given) | 31.6 µM | 4.5 µM | 
17 | 26.1 µM | C/C(=N\NC(N)=S)C(C)Oc1ccccc1 (stereo not given) | 211 µM | 27.3 µM | 
18 | 11.6 µM | CCc1ccc(OC(C)/C(C)=N/NC(N)=S)cc1 (stereo not given) | 18.8 µM | 4.6 µM | 
19 | 4.9 µM | C/C(=N\NC(N)=S)C(C)Oc1cccc2ccccc12 (stereo not given) | 34.8 µM | 1.5 µM | inhibition [5]: inactive
20 | 2.2 µM | C/C(=N\NC(N)=S)C(C)Oc1cccc(Cl)c1Cl (stereo not given) | 32.6 µM | 11.9 µM | 
21 | 4.9 µM | C/C(=N\NC(N)=S)C(C)Oc1ccc(I)cc1 (stereo not given) | 13.7 µM | 1.1 µM | 
22 | 4.6 µM | C/C(=N\NC(N)=S)C(C)Oc1ccc(C(C)(C)C)cc1 (stereo not given) | 17 µM | 1.4 µM | 
23 | 2.2 µM | C/C(=N\NC(N)=S)C(C)Oc1ccccc1-c1ccccc1 (stereo not given) | 31.9 µM | 1.1 µM | Activity (Trypanosoma cruzi [7]): 4.62%; CC50 at 24 h [1]: 50 µM; Activity (Trypanosoma cruzi [8]): 0.51%; Activity (Trypanosoma cruzi [9]): Dose-dependent effect; Activity (Trypanosoma cruzi [10]): 7.8%; Activity (Trypanosoma cruzi [11]): 2.21%; Selectivity Index [6]: 45; Activity (Trypanosoma cruzi [12]): 6.2%; Activity (Trypanosoma cruzi [13]): 1.22%
24 | 13.5 µM | C/C(=N\NC(N)=S)C(C)Oc1ccc(Cl)cc1 (stereo not given) | 92 µM | 22.8 µM | 
25 | 177 µM | C/C(=N\NC(N)=S)C(C)Oc1ccc([N+](=O)[O-])cc1 (stereo not given) | 88.5 µM | 5.9 µM | inhibition [5]: inactive
26 |  | C/C(=N\NC(N)=S)C(C)Oc1ccc(Oc2ccccc2)cc1 (stereo not given) | 30.3 µM | 1.3 µM | 
